Type in all cases: cell-based
Data set [1] deals with T1, Peroxisome proliferator-activated receptor gamma (Mus musculus) (UniProt P37238).
T1 sequence (whole entry): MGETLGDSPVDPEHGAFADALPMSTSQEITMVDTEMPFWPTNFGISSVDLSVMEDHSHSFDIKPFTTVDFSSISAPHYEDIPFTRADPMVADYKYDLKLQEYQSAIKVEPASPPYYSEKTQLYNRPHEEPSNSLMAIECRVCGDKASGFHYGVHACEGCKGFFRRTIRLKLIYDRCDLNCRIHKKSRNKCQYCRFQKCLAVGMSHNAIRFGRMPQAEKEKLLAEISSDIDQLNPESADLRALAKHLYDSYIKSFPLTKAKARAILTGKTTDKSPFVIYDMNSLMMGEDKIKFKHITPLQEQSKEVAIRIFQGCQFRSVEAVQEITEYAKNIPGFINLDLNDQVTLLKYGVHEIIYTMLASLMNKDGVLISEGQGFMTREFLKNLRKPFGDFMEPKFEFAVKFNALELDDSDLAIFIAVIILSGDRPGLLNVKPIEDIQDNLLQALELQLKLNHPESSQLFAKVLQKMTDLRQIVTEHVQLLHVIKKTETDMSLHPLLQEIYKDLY
Briefly: Agonist activity at PPARgamma in mouse RAW264.7 cells assessed as increase in protein expression level in nuclear fractions at 30 uM after 24 hrs by Western blot assay relative to control. The method, boiled down:
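Treated RAW 264.7 cells at 10 or 30 μM for 24 h, with rosiglitazone 10 or 30 μM as comparator. Nuclear fractions isolated by NE-PER extraction, protein by BCA, PPAR-γ by Western blot normalized to nuclear TFIIB; three independent experiments.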

Data set [2] concerns RAW264.7. The data set can be described thus: Cytotoxicity against mouse RAW264.7 cells assessed as reduction in cell viability up to 50 uM after 24 hrs by WST assay. As to conditions: raw264.7, 24 h. The method, boiled down: (§1)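 Cells in high-glucose DMEM/10% heat-inactivated FBS with penicillin-streptomycin at 37 °C, 5% CO2; seeded 12 h, then exposed to compound for 24 h. WST reagent 1 h at 37 °C, absorbance at 450 nm.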

The target in data set [3] is T1, Peroxisome proliferator-activated receptor gamma (Mus musculus). Briefly: Agonist activity at PPARgamma in LPS-stimulated mouse RAW264.7 cells assessed as inhibition of NF-kappaB signaling by measuring reduction in NO production pretreated with compound for 1 hr followed by LPS stimulation measured after 24 hrs by Griess assay. The method, boiled down:
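Supernatant mixed 1:1 with Griess reagent, 20 min at 37 °C in the dark, A520; nitrite quantified against 0–100 μM sodium nitrite standards.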

Data set [4] has the same target. The data set can be described thus: Agonist activity at PPARgamma in LPS-stimulated mouse RAW264.7 cells assessed as inhibition of NF-kappaB p65 phosphorylation at 30 uM pretreated with compound for 1 hr followed by LPS stimulation for 30 mins by Western blot assay relative to control. Summed up:
(§2)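 For the antagonist arm, GW9662 (10 μM) was added 1 h before. Phospho-p65 read by Western blot on 10% SDS-PAGE, β-actin reference; three independent experiments.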

The target in data set [5] is T2, Peroxisome proliferator-activated receptor gamma (Homo sapiens) (UniProt P37231).
T2 sequence (whole entry): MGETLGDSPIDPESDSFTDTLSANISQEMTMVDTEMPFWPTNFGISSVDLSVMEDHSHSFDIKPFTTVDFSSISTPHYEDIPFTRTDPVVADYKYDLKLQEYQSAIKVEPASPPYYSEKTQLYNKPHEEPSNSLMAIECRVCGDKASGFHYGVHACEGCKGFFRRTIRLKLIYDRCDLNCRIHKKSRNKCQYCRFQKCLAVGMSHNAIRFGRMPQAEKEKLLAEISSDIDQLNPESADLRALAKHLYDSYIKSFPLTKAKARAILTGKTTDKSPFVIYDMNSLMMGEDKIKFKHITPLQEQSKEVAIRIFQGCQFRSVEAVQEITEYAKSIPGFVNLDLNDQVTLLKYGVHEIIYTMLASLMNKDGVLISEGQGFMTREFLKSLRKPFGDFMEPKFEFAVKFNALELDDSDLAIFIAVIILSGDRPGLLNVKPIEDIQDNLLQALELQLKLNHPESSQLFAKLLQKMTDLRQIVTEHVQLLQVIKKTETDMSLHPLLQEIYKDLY
The data set can be described thus: Agonist activity at full length human flag-tagged PPARgamma1 […] expressed in rat Ac2F cells coexpressing PPRE-X3-TK at 20 uM after 6 hrs by one-glo luciferase reporter gene assay relative to control. The method, boiled down: (§3)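 Rat Ac2F cells at 70–80% confluence transfected by Lipofectamine 2000 with PPRE-X3-TK-luc (1 μg/well) plus pFlag-PPAR-γ1 or pcDNA3 (0.1 μg/well), 4 h, then 10 h in complete medium. Compound (5, 10, 20 μM) or rosiglitazone 5 μM added for 6 h in serum-free medium; ONE-Glo luminescence as fold of control, n = 3.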

The target of data set [6] is T1, Peroxisome proliferator-activated receptor gamma (Mus musculus). Briefly: Agonist activity at PPARgamma in LPS-stimulated mouse RAW264.7 cells assessed as inhibition of NF-kappaB p65 phosphorylation at 30 uM pretreated with compound for 1 hr followed by LPS stimulation for 30 mins in presence of PPARgamma antagonist GW9662 by Western blot assay. The method, boiled down: as §2

Data set [7] shares this target. The data set can be described thus: Agonist activity at PPARgamma in LPS-stimulated mouse RAW264.7 cells assessed as inhibition of NF-kappaB signaling by measuring reduction in TNFalpha mRNA level at 50 uM pretreated with compound for 1 hr followed by LPS stimulation for 6 hrs by RT-PCR analysis relative to control. The method, boiled down:
(§4)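 Trizol RNA, M-MLV cDNA, 27-cycle PCR, agarose gel with ethidium bromide stain; GAPDH as internal control. Three independent experiments.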

For data set [8], the target named is T2, Peroxisome proliferator-activated receptor gamma (Homo sapiens). Briefly: Agonist activity at full length human flag-tagged PPARgamma1 […] expressed in rat Ac2F cells coexpressing PPRE-X3-TK after 6 hrs by one-glo luciferase reporter gene assay. The method, boiled down: as §3
Data set [9] concerns the target T1, Peroxisome proliferator-activated receptor gamma (Mus musculus). The data set can be described thus: Agonist activity at PPARgamma in LPS-stimulated mouse RAW264.7 cells assessed as inhibition of NF-kappaB signaling by measuring reduction in iNOS protein level pretreated with compound for 1 hr followed by LPS stimulation measured after 24 hrs by Western blot analysis.

Data set [10] has the same target. The data set can be described thus: Agonist activity at PPARgamma in LPS-stimulated mouse RAW264.7 cells assessed as inhibition of NF-kappaB signaling by measuring reduction in IL-1beta production pretreated with compound for 1 hr followed by LPS stimulation measured after 24 hrs by ELISA.
For data set [11] the target is unchanged. Briefly: Agonist activity at PPARgamma in LPS-stimulated mouse RAW264.7 cells assessed as inhibition of NF-kappaB signaling by measuring reduction in COX2 protein level pretreated with compound for 1 hr followed by LPS stimulation measured after 24 hrs by Western blot analysis.
For data set [12] the target is unchanged. The data set can be described thus: Agonist activity at PPARgamma in LPS-stimulated mouse RAW264.7 cells assessed as inhibition of NF-kappaB signaling by measuring reduction in IL-1beta mRNA level at 50 uM pretreated with compound for 1 hr followed by LPS stimulation for 6 hrs by RT-PCR analysis relative to control. The method, boiled down: as §4
Data set [13] can be described thus: Cytotoxicity against rat Ac2F cells assessed as reduction in cell viability up to 50 uM after 24 hrs by WST assay. Summed up: as §1
Data set [14] addresses T1, Peroxisome proliferator-activated receptor gamma (Mus musculus). The data set can be described thus: Agonist activity at PPARgamma in LPS-stimulated mouse RAW264.7 cells assessed as inhibition of NF-kappaB signaling by measuring reduction in COX2 mRNA level at 50 uM pretreated with compound for 1 hr followed by LPS stimulation for 6 hrs by RT-PCR analysis relative to control. The method, boiled down: as §4

The target is the same in data set [15]. The data set can be described thus: Agonist activity at PPARgamma in LPS-stimulated mouse RAW264.7 cells assessed as inhibition of NF-kappaB signaling by measuring reduction in TNFalpha mRNA level pretreated with compound for 1 hr followed by LPS stimulation for 6 hrs by RT-PCR analysis. The method, boiled down:
as §4

The target is the same in data set [16]. The data set can be described thus: Agonist activity at PPARgamma in LPS-stimulated mouse RAW264.7 cells assessed as inhibition of NF-kappaB signaling by measuring reduction in IL-1beta mRNA level pretreated with compound for 1 hr followed by LPS stimulation for 6 hrs by RT-PCR analysis. The method, boiled down:
as §4

The target is the same in data set [17]. The data set can be described thus: Agonist activity at PPARgamma in LPS-stimulated mouse RAW264.7 cells assessed as inhibition of NF-kappaB signaling by measuring reduction in iNOS mRNA level at 50 uM pretreated with compound for 1 hr followed by LPS stimulation for 6 hrs by RT-PCR analysis relative to control. The method, boiled down: as §4
Data set [18] has the same target. The data set can be described thus: Agonist activity at PPARgamma in LPS-stimulated mouse RAW264.7 cells assessed as inhibition of NF-kappaB p65 phosphorylation pretreated with compound for 1 hr followed by LPS stimulation for 30 mins by Western blot assay. The method, boiled down:
as §2

Data set [19] shares this target. Briefly: Agonist activity at PPARgamma in LPS-stimulated mouse RAW264.7 cells assessed as inhibition of NF-kappaB signaling by measuring reduction in COX2 mRNA level pretreated with compound for 1 hr followed by LPS stimulation for 6 hrs by RT-PCR analysis. Summed up: as §4
The target is the same in data set [20]. Briefly: Agonist activity at PPARgamma in LPS-stimulated mouse RAW264.7 cells assessed as inhibition of NF-kappaB signaling by measuring reduction in IL-6 mRNA level pretreated with compound for 1 hr followed by LPS stimulation for 6 hrs by RT-PCR analysis. The method, boiled down: as §4
For data set [21] the target is unchanged. The data set can be described thus: Agonist activity at PPARgamma in LPS-stimulated mouse RAW264.7 cells assessed as inhibition of NF-kappaB signaling by measuring reduction in IL-6 production pretreated with compound for 1 hr followed by LPS stimulation measured after 24 hrs by ELISA.
Data set [22] shares this target. The data set can be described thus: Agonist activity at PPARgamma in LPS-stimulated mouse RAW264.7 cells assessed as inhibition of NF-kappaB signaling by measuring reduction in iNOS mRNA level pretreated with compound for 1 hr followed by LPS stimulation for 6 hrs by RT-PCR analysis. Summed up:
as §4

Data set [23] shares this target. The data set can be described thus: Agonist activity at PPARgamma in LPS-stimulated mouse RAW264.7 cells assessed as inhibition of NF-kappaB signaling by measuring reduction in TNFalpha production pretreated with compound for 1 hr followed by LPS stimulation measured after 3 hrs by ELISA.
For data set [24] the target is unchanged. The data set can be described thus: Agonist activity at PPARgamma in LPS-stimulated mouse RAW264.7 cells assessed as inhibition of NF-kappaB signaling by measuring reduction in IL-6 mRNA level at 50 uM pretreated with compound for 1 hr followed by LPS stimulation for 6 hrs by RT-PCR analysis relative to control. Summed up: as §4

Activity calls are given as the source filed them. The calls are words filed in the database; no cut-off is given here.

Turning to `CN(CCOc1ccc(CC2SC(=O)NC2=O)cc1)c1ccccn1` (stereo not given), in data set [1], the fold change (FC) was 2.3.

With `COC(=O)CC/C(C)=C/CC/C(C)=C/Cc1cc(O)c(C)cc1O`, the values for the Activity entry in [2], in data set [8] and in [13] were “Non-Toxic”, “Dose-dependent effect” and “Non-Toxic”, respectively. Further, the inhibition entry in data set [3], in data set [9], in [10], in data set [11], in [15] and in data set [16] was “Dose-dependent effect” each time. The inhibition result in [18], in [19], in data set [20], in [21], in data set [22] and in data set [23] was “Dose-dependent effect” throughout. Moreover, the fold change (FC) turned out to be 2.8 in [4]; 3 in data set [5]; 2 in [7]; 1.8 in [1]; 2.5 in [12]; 2 in data set [14]. Also, the fold change (FC) in data set [17] and in [24] was 5 each time. In [6], the inhibition result is “inactive”.
